Screening data as filed in PubChem.
Rpn11 block = Rpn11 (human) deubiquitinase inhibition | human 26S proteasome, Ub4-pepOG fluorescence polarization; 20S core pre-blocked with epoxomicin | inhibition, % at 20 µM | 360,000 tested, 0.59% active;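 active = inhibition at 20 µM, scaled to each plate's controls, above about 33%, limit read from the data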
PLCg1 inh = blocks human PLC-gamma1 enzyme activity. P19174. inhibition, % at 12.2 µM. purified PLC-gamma1, fluorogenic substrate, fluorescence. 370,000 tested, 0.84% active
PLC-beta3 inh = blocks human PLC-beta3 enzyme activity; Purified PLC-beta3, fluorogenic substrate, fluorescence; inhibition, % at 12.2 µM; 370,000 tested, 0.18% active; in the data active = inhibition above about 11%;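 also: 0% = median of compound wells on plate and 100% = full blocker control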
UCH37 inh = inhibitors of human deubiquitinating enzyme UCH37 | Q9Y5K5 | purified proteasome/UCH37, Ub-AMC cleavage fluorescence | inhibition, % (test concentration not listed) | 330,000 tested, 0.33% active | AID 588478;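 active = mean inhibition over replicate wells above about 20%, limit read from the data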;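 also: 0% = compound-free wells with enzyme and 100% = wells lacking proteasome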
Target sequence (Q9Y5K5 whole entry, looked up): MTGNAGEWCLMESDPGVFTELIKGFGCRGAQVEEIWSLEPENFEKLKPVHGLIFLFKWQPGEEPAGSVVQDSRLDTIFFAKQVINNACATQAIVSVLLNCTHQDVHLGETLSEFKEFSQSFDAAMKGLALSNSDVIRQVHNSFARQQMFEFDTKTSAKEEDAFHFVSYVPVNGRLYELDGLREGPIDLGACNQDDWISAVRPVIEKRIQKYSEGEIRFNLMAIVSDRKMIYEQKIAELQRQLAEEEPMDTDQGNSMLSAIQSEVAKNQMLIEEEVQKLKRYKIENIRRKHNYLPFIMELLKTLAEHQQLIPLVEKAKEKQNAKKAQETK
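Material: human UCH37 enzyme supplied as purified proteasome complex. Measure: % inhibition of Ub-AMC cleavage fluorescence. Medium: pH 7.4 Tris-HCl (50 mM) with ovalbumin, ATP-MgCl2, DTT. Times: 30 min preincubation with enzyme, 25 min cleavage at room temperature. Detection: AMC fluorescence intensity at 355/460 nm.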
PLCg1 ctr = PLC-gamma1 inhibition, counter-screen for PLC-beta3 hits | shares compounds with PLCg1 inh | purified PLC-gamma1, fluorogenic substrate, fluorescence | inhibition, % at 12.3 µM | 3,300 tested, 3.1% active | AID 743258
PLCb3 confirm = human PLC-beta3 inhibition, confirmation. shares compounds with PLCg1 inh. purified PLC-beta3, fluorogenic substrate fluorescence. inhibition, % at 12.3 µM. 3,300 tested, 1% active. AID 743261; in the data active = inhibition above about 11%
Starred values were filed as active, the others as inactive; . = no result shown; ! = not confirmed by another sample. Shown are actives, neighbours in structure and some others; about 1.7% of the full set was active somewhere. Rule as the data show it, unless noted: active = inhibition above about 9.5%; inactive = the rest.

SMILES	Rpn11 block	PLCg1 inh	PLC-beta3 inh	UCH37 inh	PLCg1 ctr	PLCb3 confirm
CC(C)c1ccc(NC(=O)Cc2ccc(NC3=NC4CS(=O)(=O)CC4S3)cc2)cc1 (stereo not drawn)	3	11*	4	2	-4	-3
O=C(COc1ccccc1)N=C1SC2CS(=O)(=O)CC2N1c1ccc(F)cc1F (stereo not drawn)	-5	10*	-2	3	1	-5
CCn1c(SCC(=O)NN=Cc2ccccc2OCC(=O)O)nnc1-c1ccc(C)cc1	.	.	.	2	.	.
O=C(Nc1ccccc1C(=O)NN=Cc1ccco1)c1ccc(Cl)cc1	.	.	.	-3	.	.
CC(C)C(NS(=O)(=O)c1cccc2nsnc12)C(=O)NC1CCCCC1 (stereo not drawn)	0	0	-4	1	.	.
COc1cccc(C(=O)N/N=C/c2ccc(OC3CSC3)cc2)c1	-1	10*	2	.	-1	0
O=C(O)CCCN1C(=O)C2C3CCC(O3)C2C1=O (stereo not drawn)	-3	5	3	2	.	.
O=C(NN1C(=O)CSC1=S)C(=O)NN1C(=O)CSC1=S	16	44*	-6	4	71*	-5
Cc1ccc(Oc2ccc(C(=O)NC3CCSC3=O)cn2)cc1 (stereo not drawn)	-3	3	3	0	.	.
CCCc1n[nH]c2c1C(=O)CC(C)(C)C2	2	11*	8	5	-3	-1
CCN(CC)S(=O)(=O)c1ccc(NC(=O)COC(=O)CCc2cc(OC)c(OC)c(OC)c2)cc1	2	8	11*	5	-3	-3
O=C(Nc1ccccc1C(F)(F)F)c1ccc(F)c(S(=O)(=O)N2CCOCC2)c1	-2	13*	4	4	1	-4
CN(Cc1ccccc1)C(=O)COC(=O)COc1ccc(C#N)cc1	1	9.8*	0	3	-4	1
CC1=C(C(=O)OC(C)C)C(C2CC=CCC2)NC(=O)N1 (stereo not drawn)	1	12*	3	-1	-4	0
Cc1ccsc1C=c1sc2ncnn2c1=O	.	.	.	9	.	.
O=C1CCCC(O)=C1N=Nc1cccc(C(=O)O)c1	-24	3	2	13	.	.
Cc1cc(C(=O)N/N=C/c2cccnc2)n[nH]1	-1	10*	-2	.	-3	0
O=C(/C=C/c1ccco1)NC(=S)Nc1ccc(C(=O)O)cc1	-13	26*	-11	10	17*	-7
Cc1nn(C)c(C)c1C=NNC(=O)CCn1cc([N+](=O)[O-])cn1	.	.	.	2	.	.
O=C(CNC(=O)c1ccc(Br)o1)NC1CCCCCC1	-11	6	6	2	.	.
O=C(O)c1ccc(-c2nnn(Cc3ccccc3F)n2)cc1	8	11*	0	1	-5	-3
Nc1cc(=O)[nH]c(SCc2ccc(Cl)cc2)n1	-6	1	2	10	.	.
O=C(NN=Cc1c[nH]c2ccccc12)c1ccc2c(c1)OCCO2	.	.	.	4	.	.
CC1CCCC(C)N1C(=O)COC(=O)c1ccc(O)cc1 (stereo not drawn)	-6	20*	0	6	-8	-2
CC1(C)CC(C(=O)Nc2ccccc2)C(=O)O1 (stereo not drawn)	-6	-1	1	2	.	.
SMILES	Rpn11 block	PLCg1 inh	PLC-beta3 inh	UCH37 inh	PLCg1 ctr	PLCb3 confirm
CCN1C(=O)/C(=C2/Sc3ccccc3N2CC)SC1=Nc1ncn[nH]1	.	.	.	3	.	.
CCOC(=O)c1ccccc1NC(=O)c1cn(-c2ccc(C)c(C)c2)c(=O)c2ccccc12	11	9.9*	2	3	-3	-4
Cc1ccc(/C=C/C(=O)O)cc1S(=O)(=O)NC1CCS(=O)(=O)C1 (stereo not drawn)	-4	11*	8	-1	0	1
CCn1cc(C=NNC(=O)Cc2ccc([N+](=O)[O-])cc2)c(C)n1	.	.	.	6	.	.
O=C(O)c1cccc(Nc2ccncc2[N+](=O)[O-])c1	-10	11*	6	7	-8	-2
Cc1ccc(CNC(=O)Cc2ccc(NC3=NC4CS(=O)(=O)CC4S3)cc2)cc1 (stereo not drawn)	-3	3	-1	-1	.	.
Cc1ccc(/C=C/C(=O)O)cc1S(=O)(=O)NCC1CCCO1 (stereo not drawn)	2	1	0	4	.	.
Nc1nnnn1CC(=O)NN=Cc1ccccn1	.	.	.	-1	.	.
CCn1cc(C(=O)N2CCc3ccccc32)c(=O)c2cc(S(=O)(=O)N3CCOCC3)ccc21	3	-2	1	5	.	.
C=CCC[C@@H](Cc1ccc(F)cc1)C(=O)OC[C@@H](Cc1c[nH]c2ccccc12)NC(=O)[C@H](CC=C)CC(=O)N(CCO)Cc1ccccc1	4	5	1	2	.	.
Cc1csc2nc(O)c(C(=O)NCCCN3CCCC3=O)c(=O)n12	1	9.7*	4	3	-7	-4
Nc1cc(=O)[nH]c(SCc2cccc(Cl)c2)n1	5	10*	10	3	2	3
CCOC(=O)N1CCC(NC(=O)CCN2C(=O)C3C4C=CC(C4)C3C2=O)CC1 (stereo not drawn)	-2	10*	5	-1	8	2
Cc1ccc(NC(=S)NC(=NS(=O)(=O)c2ccccc2)c2ccccc2)cc1	.	.	.	6	.	.
O=C(Cc1ccc(NC2=NC3CS(=O)(=O)CC3S2)cc1)NCc1ccc(Cl)cc1 (stereo not drawn)	-2	11*	1	4	-2	-1
CN(C)C(=O)Cn1c(SCC(=O)N2CCCc3ccccc32)nc2ccccc21	-8	10*	0	2	2	-28
Cc1cc(C)nc(NN=Cc2ccncc2)n1	.	.	.	6	.	.
Cc1ccc(-n2nnnc2SCC(=O)NCC2(N3CCOCC3)CCCCC2)cc1	1	9.7*	-10	0	-8	-1
CCOC(=O)[C@]12CCCC=C1N(CCCOC)C(=O)[C@@H]2CC(=O)NCc1ccc(C)o1	.	10*	3	.	6	0
CCOCCCNC(=O)CN1CCN(S(=O)(=O)c2ccc3c(c2)CCC3)CC1	-5	9.6*	-10	-4	-6	-4
CCOc1ccc(NC(=O)c2cccc(NC3=NC4CS(=O)(=O)CC4S3)c2)cc1 (stereo not drawn)	-6	9.9*	4	1	6	2
Cc1ccc(NC(=S)N/C(=N/S(=O)(=O)c2ccccc2)c2ccccc2)cc1	6	16*!	-2	4	-4	-1
c1csc(C(c2nnnn2C2CCCCC2)N2CCN(c3nc4ccccc4s3)CC2)c1 (stereo not drawn)	0	11*	6	1	-1	1
NC(=Nc1nc2ccccc2o1)NC(=O)c1ccc([N+](=O)[O-])cc1	.	.	.	4	.	.
Cc1ccc(Nc2n[nH]c(C)c2[N+](=O)[O-])cc1	-2	0	1	4	.	.
O=C(COc1ccccc1[N+](=O)[O-])NN=Cc1cccc(OC(=O)c2ccc3c(c2)OCO3)c1	.	.	.	0	.	.
CN(Cc1ccccc1)C(=O)COC(=O)COc1ccc(Cl)cc1	-1	4	-1	3	.	.
